Data set [1] has as its system primary mouse microglia. Briefly: Flow cytometric assay of microglial viability. It is filed as cell-based. Particulars: 1 μM inhibitor, with or without 1 ng/ml IFNγ, 24 hr; Figure S2. For orientation: A flow cytometer gives signals particle by particle.
Data set [2] concerns primary mouse microglia. The data set can be described thus: qRT-PCR of homeostatic and DAM genes in primary microglia. Format: cell-based. Particulars: dose ranges between 4 and 50 nM, IFNγ-stimulated conditions; Figure S6. The method in brief:
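Mouse brain microglia were purified by CD11b+ MACS selection, plated on poly-L-lysine and cultured at 37°C. After 24 hr, half the medium was replaced and the ERK1/2 inhibitor added. Cells were preincubated 1 hr, then stimulated with 1 ng/ml IFNγ for 24 hr, matching the NanoString culture conditions. RNA was isolated and checked for concentration and purity by spectrophotometry before qRT-PCR.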
(In general: Quantitative PCR measures a nucleic acid by following its amplification.)

A further data set has as its system ERK2. Particulars: read-out: IC50 for ERK2; ref Morris et al., 2013; cited from earlier work.
Data set [3] relates to primary mouse microglia. Briefly: Microglia-neuron coculture assay of neuronal phagocytosis. Particulars: 1 μM inhibitor, without IFNγ treatment; 24 hr coculture; Figure 5e. Format: cell-based.
The test system of a further data set is ERK1. Particulars: read-out: IC50 for ERK1; ref Morris et al., 2013; cited from earlier work.

The structures appear in SMILES notation.

`O=C(Nc1ccc2[nH]nc(-c3ccncc3)c2c1)[C@@H]1CCN(CC(=O)N2CCN(c3ccc(-c4ncccn4)cc3)CC2)C1` [SCH772984]: the “cell health and viability of microglia” value in the data set with primary mouse microglia [1] was “minimally impacted cell health and viability”. Also, in the data set on primary mouse microglia [2], the “gene expression of Ptgs2 (pro-inflammatory DAM gene)” value is “inhibited gene expression of Ptgs2”. Also, the concentration for half-maximal inhibition (IC50) – broadly, the midpoint of a concentration-inhibition curve – in the data set with ERK2 was 1 nM; with ERK1 it was 4 nM. Besides, in the data set on primary mouse microglia [3], the “microglial phagocytosis of N2a cells” value is on record as “significantly reduced microglial phagocytosis of N2a cells”.

The values above are taken from paper PMC8919593 (Journal of neuroscience research, 2021).
